Results on 16 compounds are retold here after ChEMBL document CHEMBL1147450, “N2-benzyl-N1-(1-(1-naphthyl)ethyl)-3-phenylpropane-1,2-diamines and conformationally restrained indole analogues: development of calindol as a new calcimimetic acting at the calcium sensing receptor” (Bioorg Med Chem Lett, 2004).

Assay type in all cases: functional, cell-based
Assay [1] addresses T1, Extracellular calcium-sensing receptor (Rattus norvegicus) (UniProt P48442).
T1 sequence (whole entry): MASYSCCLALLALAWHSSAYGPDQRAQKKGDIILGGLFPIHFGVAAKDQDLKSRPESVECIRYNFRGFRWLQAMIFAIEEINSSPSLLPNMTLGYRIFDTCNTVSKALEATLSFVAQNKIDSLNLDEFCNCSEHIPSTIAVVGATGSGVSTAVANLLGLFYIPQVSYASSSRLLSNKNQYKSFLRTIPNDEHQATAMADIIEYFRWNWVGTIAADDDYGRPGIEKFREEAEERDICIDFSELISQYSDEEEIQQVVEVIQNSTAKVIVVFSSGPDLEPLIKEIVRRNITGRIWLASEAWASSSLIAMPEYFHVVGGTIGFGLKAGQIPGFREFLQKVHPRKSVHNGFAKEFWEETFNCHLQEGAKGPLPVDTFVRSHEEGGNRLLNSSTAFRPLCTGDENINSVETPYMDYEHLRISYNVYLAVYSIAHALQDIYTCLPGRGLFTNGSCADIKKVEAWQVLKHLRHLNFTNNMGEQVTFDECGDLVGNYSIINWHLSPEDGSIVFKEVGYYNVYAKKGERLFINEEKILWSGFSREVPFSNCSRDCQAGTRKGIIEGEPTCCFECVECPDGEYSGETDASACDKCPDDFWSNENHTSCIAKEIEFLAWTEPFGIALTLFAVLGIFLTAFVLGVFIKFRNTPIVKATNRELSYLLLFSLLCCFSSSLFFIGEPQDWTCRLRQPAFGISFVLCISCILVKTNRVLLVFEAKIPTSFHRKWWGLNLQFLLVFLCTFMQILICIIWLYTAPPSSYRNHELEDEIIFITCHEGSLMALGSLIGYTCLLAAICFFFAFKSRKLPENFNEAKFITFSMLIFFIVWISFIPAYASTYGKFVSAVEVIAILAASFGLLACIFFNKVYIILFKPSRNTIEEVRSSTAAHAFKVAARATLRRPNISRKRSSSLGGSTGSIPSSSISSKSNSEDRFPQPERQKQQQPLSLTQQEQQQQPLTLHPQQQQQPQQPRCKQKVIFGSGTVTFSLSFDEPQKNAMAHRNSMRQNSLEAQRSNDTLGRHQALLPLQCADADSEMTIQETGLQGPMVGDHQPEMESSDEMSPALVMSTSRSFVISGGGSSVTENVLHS
As to the kind of experiment: Maximal stimulation of [3H]-inositol phosphates production in CHO cells expressing rat Calcium sensing receptor (CaSR) at 10 mM [Ca2+]. A digest of the protocol: (§1)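 CHO cells stably transfected with rat brain CaSR, grown in basal Ham's F-12 (0.3 mM Ca2+, 0.6 mM Mg2+), prelabelled overnight with 0.5 µCi/mL myo-[3H]inositol. Drugs were made as 10 mM ethanol stocks, diluted in basal medium, and incubated at 37 °C with 2 mM extracellular Ca2+. Read-out is [3H]IP accumulation as % of the 10 mM Ca2+ maximal response. Two to five independent experiments in triplicate, mean ± SEM.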

For assay [2], the target named is T2, Extracellular calcium-sensing receptor (Rattus norvegicus, UniProt P48442).
T2 sequence (P48442 whole entry): T1 sequence (whole entry)
As to the kind of experiment: Ability to stimulate [3H]inositol phosphates accumulation in CHO cells expressing rat Calcium sensing receptor (CaSR) at 2 mM [Ca2+]. A digest of the protocol: as §1

Assay [3] has as its target T3, Extracellular calcium-sensing receptor (Homo sapiens, UniProt P41180).
T3 sequence (P41180 whole entry): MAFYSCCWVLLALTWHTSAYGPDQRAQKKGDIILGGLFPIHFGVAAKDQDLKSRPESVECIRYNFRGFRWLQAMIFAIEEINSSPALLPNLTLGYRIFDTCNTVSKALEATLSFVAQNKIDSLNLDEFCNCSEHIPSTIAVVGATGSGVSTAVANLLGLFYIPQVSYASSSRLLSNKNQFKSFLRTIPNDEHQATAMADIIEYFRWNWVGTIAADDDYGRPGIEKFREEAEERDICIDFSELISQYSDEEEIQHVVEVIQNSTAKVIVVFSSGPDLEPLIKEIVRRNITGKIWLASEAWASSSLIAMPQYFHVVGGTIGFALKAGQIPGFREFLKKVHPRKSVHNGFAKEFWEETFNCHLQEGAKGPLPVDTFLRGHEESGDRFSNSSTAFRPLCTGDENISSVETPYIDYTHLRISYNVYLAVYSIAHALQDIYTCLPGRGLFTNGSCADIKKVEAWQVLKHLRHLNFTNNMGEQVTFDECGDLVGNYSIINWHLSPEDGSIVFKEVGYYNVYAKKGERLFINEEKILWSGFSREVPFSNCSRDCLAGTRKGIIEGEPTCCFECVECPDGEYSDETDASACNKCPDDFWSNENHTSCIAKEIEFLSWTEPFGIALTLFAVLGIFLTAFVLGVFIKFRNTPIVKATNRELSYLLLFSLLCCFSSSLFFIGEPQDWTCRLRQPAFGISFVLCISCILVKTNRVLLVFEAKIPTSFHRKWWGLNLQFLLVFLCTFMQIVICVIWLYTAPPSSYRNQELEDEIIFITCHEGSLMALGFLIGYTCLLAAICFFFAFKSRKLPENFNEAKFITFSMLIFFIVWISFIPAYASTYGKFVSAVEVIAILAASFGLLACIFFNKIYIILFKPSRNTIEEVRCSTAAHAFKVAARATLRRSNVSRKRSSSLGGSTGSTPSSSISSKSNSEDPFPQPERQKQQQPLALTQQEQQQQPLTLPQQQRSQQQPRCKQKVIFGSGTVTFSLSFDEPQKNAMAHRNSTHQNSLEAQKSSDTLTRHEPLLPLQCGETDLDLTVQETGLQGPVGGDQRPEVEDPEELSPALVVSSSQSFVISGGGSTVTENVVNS
Briefly: Ability to stimulate [3H]inositol phosphates accumulation in HEK293 cells expressing the human calcium sensing receptor (CaSR) at 2 mM [Ca2+]. The procedure, abridged: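 HEK293 cells transiently expressing human CaSR, prelabelled with myo-[3H]inositol. Increasing drug concentrations were applied in the presence of 2 mM extracellular Ca2+. [3H]IP accumulation is expressed as % of the 10 mM Ca2+ response, and EC50 and maximal stimulation come from the dose-response curve. Three to five independent experiments in triplicate.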

`CC(NCC(Cc1ccccc1)NCc1cccc(Cl)c1)c1cccc2ccccc12` (centres undefined): in assay [1], the Accumulation came out at 78%.
`C[C@H](NCc1cc2ccccc2[nH]1)c1cccc2ccccc12`: in assay [1], the Accumulation came out at 32%.
As to `COc1ccc(CNC(CNC(C)c2cccc3ccccc23)Cc2ccccc2)cc1` (centres undefined), in assay [1], the Accumulation came to 80%.
The same measure, in the same setting: the result for `CC(NCc1cc2cc(F)ccc2[nH]1)c1cccc2ccccc12` (centres undefined) reads 87%.
The same measure, in the same setting: the result for `CC(NCc1cc2cc(Cl)ccc2[nH]1)c1cccc2ccccc12` (centres undefined) reads 60%; that for `COc1cc2cc(CNC(C)c3cccc4ccccc34)[nH]c2cc1OC` (centres undefined), 34%.
Regarding `CC(NCc1cc2ccccc2[nH]1)c1cccc2ccccc12` (racemic), in assay [1], the Accumulation amounted to 103%. In addition, the EC50 in assay [2] turned out to be 1.3 µM.
Turning to `COc1ccc(CNC(CNC(C)c2cccc3ccccc23)Cc2ccccc2)cc1OC` (centres undefined), the Accumulation in assay [1] was determined as 74%.
The same measure, in the same setting: the result for `CC(NC(=O)c1cc2ccccc2[nH]1)c1cccc2ccccc12` (centres undefined) reads 2%.
On the same count and under the same terms, the result for `CC(NCC(Cc1ccccc1)NCc1ccccc1)c1cccc2ccccc12` (centres undefined) reads 80%; that for `CC(NCC(Cc1ccccc1)NCc1ccccc1Cl)c1cccc2ccccc12` (centres undefined), 98%; that for `CC(NCC(Cc1ccccc1)NCc1ccc(F)cc1)c1cccc2ccccc12` (centres undefined), 95%.
The same measure, in the same setting: the result for `COc1ccc(S(=O)(=O)n2c(CNC(C)c3cccc4ccccc34)cc3ccccc32)cc1OC` (centres undefined) reads 54%.
Regarding `COc1ccc2[nH]c(CNC(C)c3cccc4ccccc34)cc2c1` (centres undefined), in assay [1], the Accumulation came out at 55%.
Regarding `C[C@@H](NCc1cc2ccccc2[nH]1)c1cccc2ccccc12`, in assay [1], the Accumulation worked out at 117%. Further, the half-maximal effective concentration (EC50) in assay [2] worked out at 1 µM; in assay [3], 0.31 µM.
On to `CC(NCc1cc2ccccc2n1C)c1cccc2ccccc12` (centres undefined), for which the Accumulation in assay [1] is 79%.
